The text below walks through data of ChEMBL document CHEMBL1155447 (J Med Chem, 2010).

The target of assay [1] is T1, Steroid 17-alpha-hydroxylase/17,20 lyase (Homo sapiens, UniProt P05093).
T1 sequence (P05093 whole entry): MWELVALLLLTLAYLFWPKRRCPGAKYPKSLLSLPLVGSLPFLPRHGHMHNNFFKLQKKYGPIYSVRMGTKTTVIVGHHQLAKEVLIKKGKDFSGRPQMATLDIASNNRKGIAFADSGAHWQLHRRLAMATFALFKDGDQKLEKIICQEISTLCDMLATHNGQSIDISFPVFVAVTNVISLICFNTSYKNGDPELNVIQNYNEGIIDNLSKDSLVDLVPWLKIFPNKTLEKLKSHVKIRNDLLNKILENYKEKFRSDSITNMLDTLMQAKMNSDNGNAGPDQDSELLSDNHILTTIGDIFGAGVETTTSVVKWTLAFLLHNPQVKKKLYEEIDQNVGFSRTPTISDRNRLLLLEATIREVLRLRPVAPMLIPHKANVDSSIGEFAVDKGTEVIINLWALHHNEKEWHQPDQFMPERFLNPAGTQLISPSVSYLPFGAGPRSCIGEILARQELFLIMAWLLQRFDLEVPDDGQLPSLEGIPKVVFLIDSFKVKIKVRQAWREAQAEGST
The experiment in a line: Inhibition of human CYP17 expressed in Escherichia coli at 2.5 uM.

The target in assay [2] is T2, Aromatase (Homo sapiens, UniProt P11511).
T2 sequence (P11511 whole entry): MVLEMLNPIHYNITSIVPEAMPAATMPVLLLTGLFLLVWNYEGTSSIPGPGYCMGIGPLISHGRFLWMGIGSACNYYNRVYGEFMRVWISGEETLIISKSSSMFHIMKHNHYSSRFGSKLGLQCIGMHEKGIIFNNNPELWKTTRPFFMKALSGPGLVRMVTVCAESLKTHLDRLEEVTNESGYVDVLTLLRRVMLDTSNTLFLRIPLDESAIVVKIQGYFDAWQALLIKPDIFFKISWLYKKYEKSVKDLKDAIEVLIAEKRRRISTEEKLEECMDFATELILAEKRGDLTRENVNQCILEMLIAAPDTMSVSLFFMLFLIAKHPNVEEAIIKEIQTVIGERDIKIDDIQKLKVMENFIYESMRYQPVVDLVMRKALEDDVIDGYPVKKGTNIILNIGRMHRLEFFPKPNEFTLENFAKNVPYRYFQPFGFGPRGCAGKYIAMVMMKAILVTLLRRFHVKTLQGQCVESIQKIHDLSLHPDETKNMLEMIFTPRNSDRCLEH

Assay [3] concerns the target T1, Steroid 17-alpha-hydroxylase/17,20 lyase. The experiment in a line: Inhibition of human CYP17 expressed in Escherichia coli.
Assay [4] deals with T2, Aromatase. Nature of the assay: Inhibition of aromatase from human placental microsomes at 10 uM. In a few lines: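 Human placental microsomes were incubated with 1β[3H]androstenedione (500 nM) as substrate. Aromatization was quantified by measuring the tritiated water formed, and results are reported as % inhibition at 10 μM test concentration. Fadrozole served as the positive control.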

The inhibition is the change of the read-out against control, counted positive when it falls. What is called IC50 is the concentration that inhibits the measured activity by half. Read a low IC50 as greater potency.

In assay [1], `c1ccc(Oc2ccccc2Cn2ccnc2)cc1` displayed an inhibition at 2.5 µM of 8%. The same compound registered an IC50 against Aromatase [2] of 389 nM.

Regarding `O=c1c2ccccc2sc2c(Cn3ccnc3)cccc12`, at 2.5 µM the inhibition in assay [1] was 28%. Besides, on Aromatase [2], half-maximal inhibition (IC50) was put at 3.98 nM.

`O=c1c2ccccc2oc2ccc(Cn3ccnc3)cc12` gave an inhibition at 2.5 µM in assay [1] of 11%. For the same compound, at Aromatase [2], 7900 nM corresponded to half-maximal inhibition (IC50).

On to `O=c1c2ccccc2oc2cccc(Cn3ccnc3)c12`, for which the IC50 is 880 nM in assay [3] and 150 nM against Aromatase [2].

`O=[N+]([O-])c1ccc(Cn2ccnc2)c(Oc2ccccc2)c1` returned an IC50 against Aromatase [2] of 11.4 nM.

On to `O=c1c2ccccc2oc2c(Cn3ccnc3)cc([N+](=O)[O-])cc12`, for which the IC50 against Aromatase [2] amounted to 53 nM.

As for `O=c1c2ccccc2oc2c(Cn3ccnc3)c([N+](=O)[O-])ccc12`, the inhibition at 2.5 µM in assay [1] worked out at 9%. Further, the IC50 against Aromatase [2] is 1900 nM.

In the case of `O=c1c2ccccc2sc2c(Cn3ccnc3)ccc([N+](=O)[O-])c12`, the inhibition at 2.5 µM in assay [1] came out at 5%. At Aromatase [2], this compound had an IC50 of 16.5 nM.

At Aromatase [2], `O=c1c2cccnc2oc2c(Cn3ccnc3)ccc([N+](=O)[O-])c12` gave an IC50 of 101 nM.

`O=c1c2ccccc2oc2c(Cn3ccnc3)cccc12` displayed an inhibition at 2.5 µM in assay [1] of 17%. It took 17 nM to reach half-maximal inhibition on Aromatase [2] (IC50).

In assay [1], `O=[N+]([O-])c1ccc(Cn2ccnc2)c(Sc2ccccc2)c1` showed an inhibition at 2.5 µM of 17%. At Aromatase [2], this compound displayed an IC50 of 5.59 nM.

Take `CC(=O)N1CCN(c2ccc(OCC3COC(Cn4ccnc4)(c4ccc(Cl)cc4Cl)O3)cc2)CC1` (stereo not given) [KETOCONAZOLE]: on Aromatase [4], the inhibition at 10 µM was 17.7%.
